Measured values from ChEMBL document CHEMBL3600305, “Flemingin-Type Prenylated Chalcones from the Sarawak Rainforest Plant Desmodium congestum” (J Nat Prod, 2015).
pIC50: −log10 of the molar value. ≈ marks a conversion by molar mass, not a printed value.

How the values were obtained:
Staphylococcus aureus [1] = test: Antibacterial activity against methicillin-resistant Staphylococcus aureus ATCC 43300 after 24 hrs; format: functional; details: ATCC 43300, 24 h
Procedure, shortened: (§1)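 Broth microdilution in MHB. Overnight cultures grown at 37 °C with shaking, diluted 40-fold and grown 2−3 h to mid-log, then added at a final 5 × 10^5 CFU/mL. Compounds in 2-fold serial dilution, final 0.015−32 μg/mL, in duplicate. Incubated 24 h at 37 °C. MIC read visually as the lowest concentration with no visible growth. Vancomycin, daptomycin and colistin served as controls.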

Escherichia coli = test: Antibacterial activity against Escherichia coli ATCC 25922 after 24 hrs; format: functional
Procedure, shortened: as §1, with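 “cultures” for “cultures grown”, “at” for “at a”, “series,” for “serial dilution,”, “as” for “as the”, “colistin” for “colistin served”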

Enterococcus faecalis = test: Antibacterial activity against Enterococcus faecalis clinical isolate expressing VanA after 24 hrs; format: functional; procedure, shortened: as §1
Enterococcus faecium = test: Antibacterial activity against multidrug-resistant Enterococcus faecium ATCC 51559 expressing VanA after 24 hrs; format: functional; details: ATCC 51559, 24 h; procedure, shortened: as §1
Staphylococcus aureus [2] = test: Antibacterial activity against glycopeptide-intermediate Staphylococcus aureus NRSA-NRS 17 after 24 hrs; format: functional; details: NRSA-NRS 17, 24 h
Procedure, shortened: as §1, with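 “cultures” for “cultures grown”, “at” for “at a”, “series,” for “serial dilution,”, “as” for “as the”, “colistin” for “colistin served”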

Staphylococcus aureus [3] = test: Antibacterial activity against methicillin-resistant and glycopeptide-intermediate Staphylococcus aureus NRSA-NRS 1 after 24 hrs; format: functional; details: NRSA-NRS 1, 24 h; procedure, shortened: as §1
Streptococcus pneumoniae = test: Antibacterial activity against multidrug-resistant Streptococcus pneumoniae ATCC 700677 after 24 hrs; format: functional; details: ATCC 700677, 24 h; procedure, shortened: as §1
HEK293 = test: Cytotoxicity against human HEK293 cells after 24 hrs; format: cell-based; details: HEK293, 24 h
Procedure, shortened: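 HEK293 cells seeded at 3000/well in DMEM with 10% FBS, attached 24 h at 37 °C, 5% CO2. Compounds from 1.28 mg/mL DMSO stock in 1:3 serial dilutions, final DMSO 1%, 24 h exposure. Resazurin 10 μM added for 2 h; fluorescence ex/em 560/590 nm. Four replicates; viability normalised to 1% DMSO and negative controls. Tamoxifen positive control.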

| Compound | MIC (Staphylococcus aureus [1]) [µg/mL] | MIC (Escherichia coli; ATCC 25922, 24 h) [µg/mL] | MIC (Enterococcus faecalis) [µg/mL] | MIC (Enterococcus faecium) [µg/mL] | MIC (Staphylococcus aureus [2]) [µg/mL] | MIC (Staphylococcus aureus [3]) [µg/mL] | MIC (Streptococcus pneumoniae) [µg/mL] | pIC50 (HEK293) | MIC (Escherichia coli) [µg/mL] |
| --- | --- | --- | --- | --- | --- | --- | --- | --- | --- |
| COc1cc(C(=O)/C=C/c2cc(O)ccc2O)c(O)c2c1OC(C)(CCC=C(C)C)C=C2 (stereo not drawn) | 32 (≈ 73.3 µM) | > 32 | 16 (≈ 36.7 µM) | 32 (≈ 73.3 µM) | > 32 | 32 (≈ 73.3 µM) | 32 (≈ 73.3 µM) | 4.68 |  |
| COc1cc(C(=O)/C=C/c2cccc(O)c2O)c(O)c2c1OC(C)(CCC=C(C)C)C=C2 (stereo not drawn) | 32 (≈ 73.3 µM) | > 32 | 16 (≈ 36.7 µM) | 32 (≈ 73.3 µM) | > 32 | 32 (≈ 73.3 µM) | 32 (≈ 73.3 µM) | 4.43 |  |
| COLISTIN |  |  |  |  |  |  |  |  | 0.25 |
| CCCCCCCCCC(=O)N[C@@H](Cc1c[nH]c2ccccc12)C(=O)N[C@H](CC(N)=O)C(=O)N[C@@H](CC(=O)O)C(=O)N[C@@H]1C(=O)NCC(=O)N[C@@H](CCCN)C(=O)N[C@@H](CC(=O)O)C(=O)N[C@H](C)C(=O)N[C@@H](CC(=O)O)C(=O)NCC(=O)N[C@H](CO)C(=O)N[C@@H]([C@H](C)CC(=O)O)C(=O)N[C@@H](CC(=O)c2ccccc2N)C(=O)O[C@@H]1C | 1.2 (≈ 0.74 µM) |  | 8 (≈ 4.94 µM) | 16 (≈ 9.87 µM) | 8 (≈ 4.94 µM) | 16 (≈ 9.87 µM) | 2 (≈ 1.23 µM) |  |  |
| CN[C@H](CC(C)C)C(=O)N[C@H]1C(=O)N[C@@H](CC(N)=O)C(=O)N[C@H]2C(=O)N[C@H]3C(=O)N[C@H](C(=O)N[C@H](C(=O)O)c4cc(O)cc(O)c4-c4cc3ccc4O)[C@H](O)c3ccc(c(Cl)c3)Oc3cc2cc(c3O[C@@H]2O[C@H](CO)[C@@H](O)[C@H](O)[C@H]2O[C@H]2C[C@](C)(N)[C@H](O)[C@H](C)O2)Oc2ccc(cc2Cl)[C@H]1O [VANCOMYCIN] |  |  | > 32 | > 32 | 8 (≈ 5.52 µM) | 8 (≈ 5.52 µM) | 2 (≈ 1.38 µM) |  |  |
